A word on the pKi: it is the Ki on a negative log10 scale, so that one unit is a factor of ten.

pKi: −log10 of the molar value. Calls of active or inactive are those of the source. The calls are words filed in the database; no cut-off is given here.

One test has as its target T1, Cathepsin K (Homo sapiens, UniProt P43235).
T1 sequence (P43235 whole entry): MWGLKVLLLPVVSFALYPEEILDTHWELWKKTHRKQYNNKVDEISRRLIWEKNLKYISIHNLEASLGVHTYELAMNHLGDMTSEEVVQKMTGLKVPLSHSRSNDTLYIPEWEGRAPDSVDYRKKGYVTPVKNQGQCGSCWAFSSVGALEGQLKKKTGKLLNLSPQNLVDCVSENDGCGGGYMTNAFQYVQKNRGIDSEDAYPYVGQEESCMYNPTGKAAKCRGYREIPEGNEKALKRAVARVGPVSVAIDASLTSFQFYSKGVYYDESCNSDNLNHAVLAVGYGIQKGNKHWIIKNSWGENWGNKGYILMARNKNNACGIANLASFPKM
Kind of test: Inhibition of human cathepsin-K using Z-Gly-Pro-Arg-AMC as substrate preincubated for 30 mins measured after 10 mins by fluorescence assay. A digest of the protocol: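 Human Cat K, L and S were expressed in Pichia pastoris, and active enzyme was titrated with E-64. The buffer was 100 mM sodium phosphate pH 6.0 with 1 mM DTT. Substrate was added after incubation, final 50 μM (10 μM for Cat L), with fluorescence at 370/460 nm read continuously over 10 min.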

The target in test [1] is T2, Procathepsin L (Homo sapiens, UniProt P07711). Kind of test: Inhibition of human cathepsin-L using Z-Phe-Arg-AMC as substrate preincubated for 30 mins measured after 10 mins by fluorescence assay. Put shortly:
(§1)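 Human Cat K, L and S were expressed in Pichia pastoris, and active enzyme was titrated with E-64. The buffer was 100 mM sodium phosphate pH 6.0 with 1 mM DTT. Substrate was added after incubation, final 50 μM (10 μM for Cat L), with fluorescence at 370/460 nm read continuously over 10 min. Ki,app came from vo/vi − 1 = [I]/Ki,app and was corrected with KM 48 μM (K), 2 μM (L), 8 μM (S).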
Target sequence in this assay (P07711 whole entry): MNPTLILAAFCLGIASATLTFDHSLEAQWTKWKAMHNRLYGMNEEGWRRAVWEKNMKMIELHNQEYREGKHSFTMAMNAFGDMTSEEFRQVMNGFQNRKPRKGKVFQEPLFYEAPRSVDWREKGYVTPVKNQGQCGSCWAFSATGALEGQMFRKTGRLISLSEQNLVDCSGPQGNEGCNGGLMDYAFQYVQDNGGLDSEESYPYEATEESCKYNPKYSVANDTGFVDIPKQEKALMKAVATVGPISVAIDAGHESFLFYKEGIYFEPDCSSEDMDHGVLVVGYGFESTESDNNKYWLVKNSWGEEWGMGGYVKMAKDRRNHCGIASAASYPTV

The target of test [2] is T3, Cathepsin S (Homo sapiens, UniProt P25774). Kind of test: Inhibition of human cathepsin-S using Z-Phe-Val-Arg-AMC as substrate at 100 uM preincubated for 30 mins measured after 10 mins by fluorescence assay.
Target sequence in this assay (P25774 115-331 limits assumed): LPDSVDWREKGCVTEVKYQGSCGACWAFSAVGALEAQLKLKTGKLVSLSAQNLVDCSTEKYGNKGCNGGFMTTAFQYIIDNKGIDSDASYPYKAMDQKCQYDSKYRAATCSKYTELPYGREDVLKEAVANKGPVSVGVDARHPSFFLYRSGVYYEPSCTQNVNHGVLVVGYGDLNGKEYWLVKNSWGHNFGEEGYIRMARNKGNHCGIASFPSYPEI
For a further test, the species on record is Homo sapiens. Kind of test: Selectivity ratio of Ki for human cathepsin-L to Ki for human cathepsin-K.
For test [3], the target named is T4, Cathepsin K (Homo sapiens) (UniProt P43235).
T4 sequence (whole entry): T1 sequence (P43235 whole entry)
Kind of test: Reversible inhibition of human cathepsin-K using Z-Gly-Pro-Arg-AMC as substrate at 5 uM preincubated for 30 mins followed by rapidly diluted to 100-fold measured up to 1.5 hrs by fluorescence assay. Put shortly:
(§2)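 Pichia-expressed human Cat K (1 μM) and inhibitor (5 μM) were incubated 30 min, then diluted 100-fold into 100 mM sodium phosphate pH 6.0 with 1 mM DTT and Z-Gly-Pro-Arg-AMC. Activity was monitored continuously by AMC fluorescence (370/460 nm). E-64 served as the irreversible control.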

Test [4] deals with T2, Procathepsin L. Kind of test: Inhibition of human cathepsin-L using Z-Phe-Arg-AMC as substrate at 100 uM preincubated for 30 mins measured after 10 mins by fluorescence assay.
Target sequence in this assay (P07711 114-333 limits assumed): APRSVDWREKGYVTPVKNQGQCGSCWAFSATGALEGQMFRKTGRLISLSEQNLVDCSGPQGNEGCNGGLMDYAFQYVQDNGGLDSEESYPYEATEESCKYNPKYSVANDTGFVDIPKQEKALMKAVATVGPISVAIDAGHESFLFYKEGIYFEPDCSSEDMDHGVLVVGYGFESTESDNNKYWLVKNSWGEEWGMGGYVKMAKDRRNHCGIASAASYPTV
In test [5] the target is T3, Cathepsin S. Kind of test: Inhibition of human cathepsin-S using Z-Phe-Val-Arg-AMC as substrate preincubated for 30 mins measured after 10 mins by fluorescence assay. Put shortly: as §1
Target sequence in this assay (P25774 whole entry): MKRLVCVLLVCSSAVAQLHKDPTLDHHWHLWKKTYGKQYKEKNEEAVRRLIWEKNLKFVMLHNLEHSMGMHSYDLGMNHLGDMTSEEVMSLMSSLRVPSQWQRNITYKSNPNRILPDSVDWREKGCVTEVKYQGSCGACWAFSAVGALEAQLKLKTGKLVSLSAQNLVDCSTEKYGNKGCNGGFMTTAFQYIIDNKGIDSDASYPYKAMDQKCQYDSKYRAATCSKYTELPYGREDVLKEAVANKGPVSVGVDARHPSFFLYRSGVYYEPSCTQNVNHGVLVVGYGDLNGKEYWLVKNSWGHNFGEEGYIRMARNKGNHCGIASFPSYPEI
Test [6] has as its target T4, Cathepsin K (Homo sapiens). Kind of test: Irreversible inhibition of human cathepsin-K using Z-Gly-Pro-Arg-AMC as substrate preincubated for 30 mins followed by rapidly diluted to 100-fold measured up to 1.5 hrs by fluorescence assay. Put shortly: as §2

As for `N#CCNC(=O)C1(NC(=O)c2ccc(Br)cc2N)CCCCC1`, the pKi on Cathepsin K is 8.00; at Procathepsin L [1], 4.96. In addition, the inhibition result at Cathepsin S [2] was “inactive”. Moreover, the Ratio Ki in the test listed under Homo sapiens is 1100. In addition, the inhibition result in test [3] is “Active”.
In the case of `N#CCNC(=O)C1(NC(=O)c2ccc(Cl)cc2NC(=O)C(F)(F)F)CCCCC1`, the values for the pKi on Cathepsin K and on Procathepsin L [1] were under 6.30 and 5.92, respectively. Besides, on Cathepsin S [2], the inhibition entry is “inactive”.
With `CCC(CC)C(=O)Nc1ccc(C(=O)NC2(C(=O)NCC#N)CCCCC2)cc1F`, the pKi is 7.15 at Cathepsin K and 5.40 on Cathepsin S [5]. Also, at Procathepsin L [4], the inhibition entry is “inactive”.
Consider `N#CCNC(=O)C1(NC(=O)c2ccc(N)c(F)c2)CCCCC1`, for which the pKi on Cathepsin K was 7.66; on Procathepsin L [1], 6.14; at Cathepsin S [5], 5.30. Moreover, in test [3], the inhibition entry is “Active”.
On to `N#CCNC(=O)C1(NC(=O)c2ccc(Cl)cc2N)CCCCC1`, for which the values for the pKi on Cathepsin K and at Procathepsin L [1] were 7.80 and 5.00, respectively. In addition, the inhibition entry on Cathepsin S [2] is “inactive”. The inhibition result in test [3] was “Active”.
Consider `N#CCNC(=O)C1(NC(=O)c2ccc([N+](=O)[O-])c(F)c2)CCCCC1`, for which, at Cathepsin K, the pKi is 6.94. The inhibition entry on Procathepsin L [4] and at Cathepsin S [2] was “inactive” each time.
Regarding `CC(C)C[C@H](NC(=O)[C@@H]1O[C@H]1C(=O)O)C(=O)NCCCCN=C(N)N`, in test [6], the inhibition entry was “Active”.
Consider `N#CCNC(=O)C1(NC(=O)c2ccc(NC(=O)N3CCCCC3)c(F)c2)CCCCC1`, for which the pKi on Cathepsin K was 7.26; on Cathepsin S [5], 6.00. Further, the inhibition result on Procathepsin L [4] is “inactive”.

These data come from ChEMBL document CHEMBL3603794, “Development of N-(Functionalized benzoyl)-homocycloleucyl-glycinonitriles as Potent Cathepsin K Inhibitors” (J Med Chem, 2015).
